The IC50 is the midpoint of a concentration-inhibition curve. What is called efflux ratio is the permeability from basolateral to apical divided by that in the opposite direction, in the common usage. Usually Cmax stands for the highest concentration seen after dosing. In general, Kp refers to the ratio of the level in a tissue or fluid to that in plasma or blood.

Data set [1] deals with T1, Amine oxidase [flavin-containing] A (Homo sapiens, UniProt P21397).
T1 sequence (P21397 whole entry): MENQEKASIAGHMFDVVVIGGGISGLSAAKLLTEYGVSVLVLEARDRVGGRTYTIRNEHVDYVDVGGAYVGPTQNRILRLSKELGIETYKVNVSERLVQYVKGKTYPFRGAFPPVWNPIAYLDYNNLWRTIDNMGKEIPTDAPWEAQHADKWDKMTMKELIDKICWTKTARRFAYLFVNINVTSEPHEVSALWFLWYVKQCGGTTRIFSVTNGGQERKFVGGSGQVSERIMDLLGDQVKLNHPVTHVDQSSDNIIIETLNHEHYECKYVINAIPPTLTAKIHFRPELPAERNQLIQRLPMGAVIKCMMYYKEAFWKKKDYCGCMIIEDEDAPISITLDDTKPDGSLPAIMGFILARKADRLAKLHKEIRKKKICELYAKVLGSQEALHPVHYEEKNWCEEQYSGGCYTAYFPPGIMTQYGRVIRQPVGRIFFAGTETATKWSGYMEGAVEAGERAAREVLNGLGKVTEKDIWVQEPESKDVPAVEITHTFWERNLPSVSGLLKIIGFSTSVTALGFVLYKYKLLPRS
The data set can be described thus: Inhibition of human recombinant MAO-A expressed in baculovirus infected BTI-TN-5B1-4 insect cells using tyramine as substrate preincubated for 1 hr followed by substrate addition and measured after 30 mins by resazurin dye-based fluorescence assay. A general note: The colour change of resazurin is a common sign of viable cells or microbes.

In data set [2] the test system is P-gp (MDR1). The data set can be described thus: Efflux ratio of apparent permeability in MDCK2-MDR1 cells at 10 uM after 1 hr in absence of P-gp inhibitor verapamil by UPLC-MS/MS analysis. The format is ADME, cell-based, Canis lupus familiaris. The following applies: dog, MDCK-MDR1. The gist of the method:
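MDCK-WT (MEM-α/10% FBS) or MDCK-MDR1 II (DMEM/10% FBS) cells were grown 3 days on 12-well transwells. Integrity was checked by TEER and 100 μM Lucifer yellow. Cells were washed in HBSS/10 mM HEPES. Compound at 10 μM was added apically or basally, in triplicate, ±100 μM verapamil. Receiver sampled at 1 h by UPLC-MS/MS. Efflux ratio = Papp B→A / Papp A→B.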

Data set [3] in a line: Metabolic stability in human plasma assessed as parent compound remaining at 5 uM after 4 hrs by UPLC-MS/MS analysis. The format is ADME, cell-free. Conditions: read-out: Stability. The gist of the method:
(§1)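 Compound at 5 μM was incubated in mouse or human plasma at 37 °C with shaking. Sampled at 0, 5, 15, 30, 60, 120 and 240 min and stopped with ice-cold acetonitrile/0.1% formic acid containing internal standard. Supernatants analysed by UPLC-MS/MS for parent remaining. Run in triplicate.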

Data set [4] is described as follows: Metabolic stability in mouse plasma assessed as parent compound remaining at 5 uM after 4 hrs by UPLC-MS/MS analysis. The format is ADME, cell-free. The following applies: read-out: Stability. The gist of the method:
as §1

Data set [5] is described as follows: Metabolic stability in mouse liver microsomes assessed as parent compound remaining at 1 uM after 60 mins in presence of NADPH by UPLC-MS/MS analysis. The following applies: read-out: Stability. The format is ADME, microsome. The gist of the method: (§2)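 Compound at 1 μM with 0.5 mg/mL mouse or human liver microsomes in 100 mM potassium phosphate pH 7.4, 3.3 mM MgCl2, 1 mM NADPH, at 37 °C. Started with NADPH; minus-NADPH control run. Stopped at 0, 5, 15, 30, 45 and 60 min with acetonitrile/formic acid plus internal standard. Parent remaining by UPLC-MS/MS, in triplicate.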
(Liver microsomes are vesicles of endoplasmic reticulum, rich in cytochrome P450 enzymes.)

A short description of data set [6]: Metabolic stability in human liver microsomes assessed as parent compound remaining at 1 uM after 60 mins by UPLC-MS/MS analysis. The format is ADME, microsome. Conditions: liver microsomes, read-out: Stability. The gist of the method: as §2
The nature of data set [7]: Metabolic stability in cryopreserved mouse hepatocytes assessed as parent compound remaining at 1 uM after 60 mins by UPLC-MS/MS analysis. Conditions: read-out: Stability. The format is ADME, cell-based, Hepatocyte.
Data set [8] has as its system Mus musculus. In words: Acute toxicity in C57BL/6 mouse assessed as abnormal clinical signs at […], sc administered as single dose measured after 24 hrs post-injection. The format is organism-based. Conditions: in vivo.
The nature of data set [9]: Cmax in C57BL/6 mouse plasma at 24.5 mg/kg, iv administered as single dose measured 24 hrs by UPLC-MS/MS analysis. The format is ADME, organism-based. Set-up: dose 24.5 mg/kg, route intravenous. The gist of the method:
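21 animals dosed at 0 min, 3 sacrificed at each of 0, 5, 15, 30 min, 1, 4 and 24 h. Plasma was extracted by protein precipitation with phospholipid removal. Brain was weighed, bead-homogenised in 50 mM ammonium formate and extracted in acidified organic solvent. Quantified by UPLC-MS/MS (MRM). Brain ng/g taken as ng/mL. Parameters came from noncompartmental analysis. Kp = AUClast brain/plasma.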

The test system of data set [10] is Mus musculus. The data set can be described thus: Acute toxicity in C57BL/6 mouse assessed as abnormal clinical signs at […], iv administered as single dose measured after 24 hrs post-injection. Conditions: in vivo. The format is organism-based.
Data set [11] has as its system Mus musculus. In words: Acute toxicity in C57BL/6 mouse assessed as abnormal clinical signs at […], po administered as single dose measured after 24 hrs post-injection. The format is organism-based. Conditions: in vivo.
Data set [12] is described as follows: Efflux ratio of apparent permeability in MDCK-WT cells at 10 uM after 1 hr in absence of P-gp inhibitor verapamil by UPLC-MS/MS analysis. Conditions: dog.
The target of data set [13] is T2, Amine oxidase [flavin-containing] B (Homo sapiens, UniProt P27338).
T2 sequence (P27338 whole entry): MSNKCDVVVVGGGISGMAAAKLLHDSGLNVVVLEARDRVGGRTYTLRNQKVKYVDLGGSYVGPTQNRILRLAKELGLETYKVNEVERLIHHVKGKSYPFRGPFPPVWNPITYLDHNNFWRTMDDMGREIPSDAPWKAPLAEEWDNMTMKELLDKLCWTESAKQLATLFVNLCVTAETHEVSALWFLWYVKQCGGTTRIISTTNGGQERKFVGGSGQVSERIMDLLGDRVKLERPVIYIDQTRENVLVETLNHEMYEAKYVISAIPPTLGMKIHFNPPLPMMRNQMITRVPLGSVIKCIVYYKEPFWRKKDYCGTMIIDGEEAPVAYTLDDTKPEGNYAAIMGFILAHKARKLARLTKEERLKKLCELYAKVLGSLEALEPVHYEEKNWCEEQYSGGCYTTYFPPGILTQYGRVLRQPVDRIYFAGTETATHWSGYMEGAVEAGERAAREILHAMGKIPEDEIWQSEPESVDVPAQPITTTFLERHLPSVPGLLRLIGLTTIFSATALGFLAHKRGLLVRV
In words: Inhibition of human recombinant MAO-B expressed in baculovirus infected BTI-TN-5B1-4 insect cells using benzylamine as substrate preincubated for 1 hr followed by substrate addition and measured after 30 mins by resazurin dye-based fluorescence assay. The format is cell-based.

The nature of data set [14]: Apparent half-life of the terminal disposition phase in C57BL/6 mouse plasma at 23.4 mg/kg, po administered as single dose measured 24 hrs by UPLC-MS/MS analysis. The format is ADME, organism-based. The following applies: read-out: t1/2 lambda z (converted). The gist of the method: (§3)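 15 animals dosed, 3 killed at each of 1, 2, 4, 6 and 24 h. Plasma and brain homogenate (ammonium formate, acidified organic extraction) assayed by UPLC-MS/MS, brain ng/g taken as ng/mL. Noncompartmental parameters exclude values above/below quantification limit or undetected. Kp = AUClast brain/plasma.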

Data set [15] in a line: Ratio of AUClast in brain to plasma in C57BL/6 mouse at 23.4 mg/kg, po administered as single dose measured 24 hrs by UPLC-MS/MS analysis. The format is ADME, organism-based. The gist of the method: as §3

For `C[C@H](Cc1ccc(OCc2ccc(Br)c(Cl)c2)cc1)N(C)CC(=O)O`, the IC50 in [1] is greater than 50 µM. For the same molecule, the results for the efflux ratio at 1 h, 10 µM in data set [2] and in data set [12] were 2.12 and 1.33, respectively. For the same molecule, the remaining at 4 h, 5 µM in data set [3] and in [4] was no less than 75% each time. Also, the remaining at 1 h, 1 µM in data set [5] is 93.4%; in data set [6], no less than 90%; in data set [7], no less than 90%. In addition, the Activity result in data set [8], in [10] and in data set [11] was “Non-Toxic” throughout. In data set [9], this molecule registered a Cmax of 16700 ng/mL.

With `CN(CC(=O)O)[C@H](CC#N)Cc1ccc(OCc2ccc(Cl)c(Cl)c2)cc1`, the IC50 came to 126 µM in data set [1] and 0.206 µM in data set [13]. In addition, the efflux ratio at 1 h, 10 µM in data set [2] is 1.14; in [12], 1.07. For the same molecule, the remaining at 4 h, 5 µM in data set [3] and in [4] was no less than 75% each time. In addition, the figures for the remaining at 1 h, 1 µM in data set [5], in [6] and in data set [7] were 39%, no less than 90% and 64%, respectively. Moreover, the Activity result in [8], in data set [10] and in data set [11] was “Non-Toxic” throughout. Moreover, the half-life in data set [14] was 2.93 h. The Kp at 24 h in [15] worked out at 0.002.

The values above are taken from ChEMBL document CHEMBL4229446, “Development of Novel Monoamine Oxidase-B (MAO-B) Inhibitors with Reduced Blood-Brain Barrier Permeability for the Potential Management of Noncentral Nervous System (CNS) Diseases” (J Med Chem, 2018).
